Data as given in ChEMBL document CHEMBL5584279, “New Lipophilic Hydroxamates as Promising Trypanocidal Agents: Design, Synthesis, SAR, and Conformational Behavior Studies” (ACS Med Chem Lett, 2024).

The compounds below were run on Trypanosoma brucei (assay: Trypanocidal activity against bloodstream form of Trypanosoma brucei 221 assessed as inhibition of parasite growth incubated for 48 hrs followed by resazurin addition and measured after 16 hrs by resazurin assay).
Format: functional, organism-based
In short: (§1)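 Bloodstream-form T. brucei were cultured in vitro at pH 7.4. Growth inhibition was expressed as IC50 and IC90, the concentrations that inhibit parasite growth by 50% and 90%. Values are the mean of triplicate experiments ± SEM.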

Structure (SMILES) | IC50 [µM]
CC(C)C[C@@H]1NC2(CCCCCC2)C(=O)N(CC(=O)NO)C1=O | 0.099

Each compound was assayed on Trypanosoma brucei (assay: Trypanocidal activity against bloodstream form of Trypanosoma brucei assessed as inhibition of parasite growth).
Format: functional, organism-based
In short: as §1

Structure (SMILES) | IC50 [µM]
CCCC1(c2ccccc2)C(=O)N(CC(=O)NO)C(=O)CN1C (stereo not drawn) | 1.77
CCCN1CC(=O)N(CC(=O)NO)C(=O)C1(C)c1ccccc1 (stereo not drawn) | 0.47
CCCCN1CC(=O)N(CC(=O)NO)C(=O)C1(C)c1ccccc1 (stereo not drawn) | 0.63
CN1CC(=O)N(CC(=O)NO)C(=O)C1(C)c1ccccc1 (stereo not drawn) | 0.59
CC1(c2ccc([N+](=O)[O-])cc2)NCC(=O)N(CC(=O)NO)C1=O (stereo not drawn) | 11.7
CC1(c2ccc(F)cc2)NCC(=O)N(CC(=O)NO)C1=O (stereo not drawn) | 19.1
CN1CC(=O)N(CC(=O)NO)C(=O)C1(C)c1ccc(F)cc1 (stereo not drawn) | 8.16
CN1CC(=O)N(CC(=O)NO)C(=O)C1(C)c1ccc([N+](=O)[O-])cc1 (stereo not drawn) | 1.22
CCCCC1(c2ccccc2)NCC(=O)N(CC(=O)NO)C1=O (stereo not drawn) | 1.72
CC1(c2ccccc2)NCC(=O)N(CC(=O)NO)C1=O (stereo not drawn) | 6.97
CCCC1(c2ccccc2)NCC(=O)N(CC(=O)NO)C1=O (stereo not drawn) | 7.25
CCCCC1(c2ccccc2)C(=O)N(CC(=O)NO)C(=O)CN1C (stereo not drawn) | 2.65
